# Data as given in ChEMBL document CHEMBL5653622 (Oncotarget, 2016).
# Calls of active or inactive are those of the source. The calls are words filed in the database; no cut-off is given here.
# What was measured:
# [1] = molecular target: Tyrosine-protein kinase Lck (Homo sapiens) (UniProt P06239); assay: Inhibition of human Lck assessed as remaining activity at 10 uM in presence of ATP by radiometric kinase assay relative to control
# [2] = molecular target: Dual specificity tyrosine-phosphorylation-regulated kinase 1A (Homo sapiens) (UniProt Q13627); assay: Inhibition of human DYRK1A assessed as remaining activity at 10 uM in presence of ATP by radiometric kinase assay relative to control
# [3] = molecular target: MAP/microtubule affinity-regulating kinase 3 (Homo sapiens, UniProt P27448); assay: Inhibition of human MARK3 at 10 uM in presence of ATP by radiometric kinase assay relative to control
# [4] = molecular target: Mitogen-activated protein kinase kinase kinase 5 (Homo sapiens) (UniProt Q99683); assay: Inhibition of human ASK1 assessed as remaining activity at 10 uM in presence of ATP by radiometric kinase assay relative to control
# [5] = Toxicity in Emu-Myc driven transgenic mouse transplant model of B-cell lymphoma assessed as change in body temperature at 150 mg/kg, po administered for 9 days; type: organism-based; details: in vivo, 216 h, time 9 day
# [6] = molecular target: Maternal embryonic leucine zipper kinase (Homo sapiens) (UniProt Q14680); assay: Inhibition of human MELK assessed as remaining activity at 10 uM in presence of ATP by radiometric kinase assay relative to control
# [7] = Toxicity in Emu-Myc driven transgenic mouse transplant model of B-cell lymphoma assessed as increase in weight of spleen at 150 mg/kg, po administered for 9 days; type: organism-based; details: in vivo, 216 h, time 9 day
# Mus musculus [8] = assay: In vivo inhibition of CHK1 in CRTac:Ncr-Fox1 mouse xenografted with human HT-29 cells assessed as reduction of phosphorylation of CHK1 on S296 at 50 mg/kg, po administered for 24 hrs by Western blotting analysis; type: functional, organism-based
# How it was run: (§1)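 HT29 s.c. xenografts in female athymic nude mice. Single gemcitabine dose 100mg/kg i.v. on day 0, then one inhibitor dose 50 or 100mg/kg p.o. (DPTW vehicle) 24h later. Tumors taken 24h after the last dose, western blotted, and signals quantified by normalizing to GAPDH.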
# [9] = molecular target: Tyrosine-protein kinase Yes (Homo sapiens) (UniProt P07947); assay: Inhibition of human YES1 assessed as remaining activity at 10 uM in presence of ATP by radiometric kinase assay relative to control
# [10] = AUC (0 to t) in BALB/C mouse spleen at 10 mg/kg, po by LC/MS-MS analysis; type: ADME, organism-based
# Mus musculus [11] = assay: In vivo inhibition of CHK1 in CRTac:Ncr-Fox1 athymic mouse xenografted with human Calu-6 cells assessed as inhibition of CHK1 phosphorylation on S296 at 150 mg/kg, po in presence of gemcitabine and carboplatin by ELISA analysis; type: functional, organism-based
# [12] = molecular target: Serine/threonine-protein kinase 33 (Homo sapiens) (UniProt Q9BYT3); assay: Inhibition of human STK33 assessed as remaining activity at 10 uM in presence of ATP by radiometric kinase assay relative to control
# [13] = molecular target: Serine/threonine-protein kinase PAK 6 (Homo sapiens) (UniProt Q9NQU5); assay: Inhibition of human PAK6 assessed as remaining activity at 10 uM in presence of ATP by radiometric kinase assay relative to control
# [14] = molecular target: Serine/threonine-protein kinase BRSK1 (Homo sapiens) (UniProt Q8TDC3); assay: Inhibition of human BRSK1 at 10 uM in presence of ATP by radiometric kinase assay relative to control
# [15] = molecular target: Receptor tyrosine-protein kinase erbB-4 (Homo sapiens) (UniProt Q15303); assay: Inhibition of human HER4 assessed as remaining activity at 10 uM in presence of ATP by radiometric kinase assay relative to control
# [16] = Toxicity in Emu-Myc driven transgenic mouse transplant model of B-cell lymphoma assessed as reduction in weight of the brachial/axillary lymph nodes at 150 mg/kg, po administered for 9 days; type: organism-based; details: in vivo, 216 h, time 9 day
# [17] = molecular target: Mitogen-activated protein kinase kinase kinase 9 (Homo sapiens) (UniProt P80192); assay: Inhibition of human MLK1 assessed as remaining activity at 10 uM in presence of ATP by radiometric kinase assay relative to control
# Mus musculus [18] = assay: In vivo inhibition of CHK1 in CRTac:Ncr-Fox1 mouse xenografted with human HT-29 cells assessed as reduction of phosphorylation of CDK1 on Y15 at 100 mg/kg, po administered for 24 hrs by Western blotting analysis; type: functional, organism-based; how it was run: as §1
# [19] = molecular target: Protein-tyrosine kinase 6 (Homo sapiens) (UniProt Q13882); assay: Inhibition of human BRK assessed as remaining activity at 10 uM in presence of ATP by radiometric kinase assay relative to control
# [20] = molecular target: Interleukin-1 receptor-associated kinase 1 (Homo sapiens) (UniProt P51617); assay: Inhibition of human IRAK1 assessed as remaining activity at 10 uM in presence of ATP by radiometric kinase assay relative to control
# [21] = molecular target: Dual specificity tyrosine-phosphorylation-regulated kinase 3 (Homo sapiens) (UniProt O43781); assay: Inhibition of human DYRK3 assessed as remaining activity at 10 uM in presence of ATP by radiometric kinase assay relative to control
# HT-29 = assay: Induction of cell cycle arrest in human HT-29 cells assessed as decrease in accumulation of cells at G0/G1 phase at 1 to 5 uM incubated for 24 hrs by BrdU and PI staining based flow cytometry analysis; type: functional; details: dose 1-5 µM
# How it was run: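 HT29 cells exposed for 24h, stained with bromodeoxyuridine and propidium iodide, and cell-cycle distribution measured by flow cytometry.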
# [22] = molecular target: Serine/threonine-protein kinase BRSK1 (Homo sapiens, UniProt Q8TDC3); assay: Inhibition of human BRSK1 by FRET based Z-LYTE kinase assay
# [23] = molecular target: Ribosomal protein S6 kinase alpha-1 (Homo sapiens, UniProt Q15418); assay: Inhibition of human RSK1 by 33P radiometric kinase assay
# [24] = molecular target: Interleukin-1 receptor-associated kinase 4 (Homo sapiens) (UniProt Q9NWZ3); assay: Inhibition of human IRAK4 assessed as remaining activity at 10 uM in presence of ATP by radiometric kinase assay relative to control
# [25] = molecular target: Tyrosine-protein kinase JAK2 (Homo sapiens) (UniProt O60674); assay: Inhibition of human JAK2 assessed as remaining activity at 10 uM in presence of ATP by radiometric kinase assay relative to control
# [26] = molecular target: MAP kinase-interacting serine/threonine-protein kinase 2 (Homo sapiens) (UniProt Q9HBH9); assay: Inhibition of human MNK2 assessed as remaining activity at 10 uM in presence of ATP by radiometric kinase assay relative to control
# [27] = molecular target: Ribosomal protein S6 kinase alpha-3 (Homo sapiens, UniProt P51812); assay: Inhibition of human RSK2 by FRET based Z-LYTE kinase assay
# [28] = Toxicity in Emu-Myc driven transgenic mouse transplant model of B-cell lymphoma assessed as reduction in weight of the mesenteric lymph nodes at 150 mg/kg, po administered for 9 days; type: organism-based; details: in vivo, 216 h, time 9 day
# Chain of Tyrosine-protein kinase Lck (Homo sapiens) (P06239 2-509 limits assumed): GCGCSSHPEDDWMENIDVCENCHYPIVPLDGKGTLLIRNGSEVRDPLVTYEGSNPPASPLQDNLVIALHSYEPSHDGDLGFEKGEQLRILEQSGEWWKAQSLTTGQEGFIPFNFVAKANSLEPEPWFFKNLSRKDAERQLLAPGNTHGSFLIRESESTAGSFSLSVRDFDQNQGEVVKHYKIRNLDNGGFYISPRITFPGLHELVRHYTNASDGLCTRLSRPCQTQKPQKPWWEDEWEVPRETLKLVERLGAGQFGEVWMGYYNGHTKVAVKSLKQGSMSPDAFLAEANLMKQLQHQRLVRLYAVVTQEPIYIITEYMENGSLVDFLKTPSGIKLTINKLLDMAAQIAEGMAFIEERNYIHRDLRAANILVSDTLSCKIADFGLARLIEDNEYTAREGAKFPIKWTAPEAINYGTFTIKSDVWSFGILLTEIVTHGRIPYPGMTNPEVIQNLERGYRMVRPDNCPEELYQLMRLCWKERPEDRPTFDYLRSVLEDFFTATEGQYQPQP
# Chain of Receptor tyrosine-protein kinase erbB-4 (Homo sapiens) (Q15303 whole entry): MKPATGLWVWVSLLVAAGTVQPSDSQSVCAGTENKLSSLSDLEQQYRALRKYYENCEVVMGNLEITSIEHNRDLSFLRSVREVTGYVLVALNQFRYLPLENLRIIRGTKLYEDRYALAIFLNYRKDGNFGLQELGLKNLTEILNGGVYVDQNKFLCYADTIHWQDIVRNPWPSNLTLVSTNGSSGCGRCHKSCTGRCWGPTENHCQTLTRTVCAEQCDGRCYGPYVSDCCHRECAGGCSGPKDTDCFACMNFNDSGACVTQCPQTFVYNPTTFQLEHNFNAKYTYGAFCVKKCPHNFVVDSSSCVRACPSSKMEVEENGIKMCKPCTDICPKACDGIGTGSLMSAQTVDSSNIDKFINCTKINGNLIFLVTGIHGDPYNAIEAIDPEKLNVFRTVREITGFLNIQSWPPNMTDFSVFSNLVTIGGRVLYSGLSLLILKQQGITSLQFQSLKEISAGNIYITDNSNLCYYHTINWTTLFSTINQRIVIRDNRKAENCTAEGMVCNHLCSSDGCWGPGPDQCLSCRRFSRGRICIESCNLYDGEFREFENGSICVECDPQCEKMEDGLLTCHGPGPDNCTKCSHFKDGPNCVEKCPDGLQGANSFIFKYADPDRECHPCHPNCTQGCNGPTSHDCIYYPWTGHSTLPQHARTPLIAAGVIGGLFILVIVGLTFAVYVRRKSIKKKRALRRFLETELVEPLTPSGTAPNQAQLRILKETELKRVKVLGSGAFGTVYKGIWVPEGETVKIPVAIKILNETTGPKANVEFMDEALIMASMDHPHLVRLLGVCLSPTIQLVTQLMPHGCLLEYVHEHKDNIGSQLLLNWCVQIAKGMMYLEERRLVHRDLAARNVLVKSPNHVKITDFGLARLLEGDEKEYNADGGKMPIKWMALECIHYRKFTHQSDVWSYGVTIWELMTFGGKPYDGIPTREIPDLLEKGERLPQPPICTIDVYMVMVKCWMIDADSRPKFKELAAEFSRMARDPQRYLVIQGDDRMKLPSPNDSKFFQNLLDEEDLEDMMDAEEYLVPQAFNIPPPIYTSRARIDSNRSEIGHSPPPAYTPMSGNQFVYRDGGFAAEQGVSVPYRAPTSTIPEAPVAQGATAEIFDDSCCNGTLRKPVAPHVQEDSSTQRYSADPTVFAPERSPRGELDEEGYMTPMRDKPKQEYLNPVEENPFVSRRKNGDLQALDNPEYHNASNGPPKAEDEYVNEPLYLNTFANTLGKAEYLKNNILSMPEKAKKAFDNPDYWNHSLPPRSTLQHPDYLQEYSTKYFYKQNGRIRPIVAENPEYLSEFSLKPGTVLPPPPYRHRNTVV
# Chain of Mitogen-activated protein kinase kinase kinase 9 (Homo sapiens) (P80192 whole entry, looked up): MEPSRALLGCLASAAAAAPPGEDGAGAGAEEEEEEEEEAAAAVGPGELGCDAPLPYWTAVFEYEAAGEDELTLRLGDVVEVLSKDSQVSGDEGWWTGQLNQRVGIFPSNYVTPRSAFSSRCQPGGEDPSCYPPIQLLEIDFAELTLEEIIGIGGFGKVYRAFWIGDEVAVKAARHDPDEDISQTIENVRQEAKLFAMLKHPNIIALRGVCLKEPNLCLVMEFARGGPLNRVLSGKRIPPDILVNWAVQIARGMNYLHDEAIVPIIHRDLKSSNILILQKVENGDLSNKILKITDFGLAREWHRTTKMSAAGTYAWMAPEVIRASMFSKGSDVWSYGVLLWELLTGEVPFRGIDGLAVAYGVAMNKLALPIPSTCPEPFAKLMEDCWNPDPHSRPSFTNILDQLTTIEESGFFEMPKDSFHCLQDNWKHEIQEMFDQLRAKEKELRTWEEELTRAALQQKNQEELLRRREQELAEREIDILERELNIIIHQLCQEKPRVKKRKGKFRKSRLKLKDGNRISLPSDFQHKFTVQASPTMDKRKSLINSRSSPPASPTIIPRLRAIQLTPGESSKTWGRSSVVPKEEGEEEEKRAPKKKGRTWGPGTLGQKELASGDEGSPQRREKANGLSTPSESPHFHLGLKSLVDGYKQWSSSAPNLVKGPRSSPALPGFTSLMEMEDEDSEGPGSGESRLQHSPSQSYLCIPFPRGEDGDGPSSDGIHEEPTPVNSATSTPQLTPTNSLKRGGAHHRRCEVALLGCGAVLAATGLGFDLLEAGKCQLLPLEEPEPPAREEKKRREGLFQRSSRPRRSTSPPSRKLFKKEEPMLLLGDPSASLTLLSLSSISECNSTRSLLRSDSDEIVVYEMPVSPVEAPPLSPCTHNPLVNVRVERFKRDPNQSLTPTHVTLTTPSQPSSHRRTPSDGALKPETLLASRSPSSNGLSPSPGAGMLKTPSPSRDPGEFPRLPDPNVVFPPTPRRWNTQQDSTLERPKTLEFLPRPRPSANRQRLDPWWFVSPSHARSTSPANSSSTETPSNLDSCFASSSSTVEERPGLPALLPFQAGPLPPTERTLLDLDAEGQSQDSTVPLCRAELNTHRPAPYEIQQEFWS
# Chain of Ribosomal protein S6 kinase alpha-3 (P51812 whole entry): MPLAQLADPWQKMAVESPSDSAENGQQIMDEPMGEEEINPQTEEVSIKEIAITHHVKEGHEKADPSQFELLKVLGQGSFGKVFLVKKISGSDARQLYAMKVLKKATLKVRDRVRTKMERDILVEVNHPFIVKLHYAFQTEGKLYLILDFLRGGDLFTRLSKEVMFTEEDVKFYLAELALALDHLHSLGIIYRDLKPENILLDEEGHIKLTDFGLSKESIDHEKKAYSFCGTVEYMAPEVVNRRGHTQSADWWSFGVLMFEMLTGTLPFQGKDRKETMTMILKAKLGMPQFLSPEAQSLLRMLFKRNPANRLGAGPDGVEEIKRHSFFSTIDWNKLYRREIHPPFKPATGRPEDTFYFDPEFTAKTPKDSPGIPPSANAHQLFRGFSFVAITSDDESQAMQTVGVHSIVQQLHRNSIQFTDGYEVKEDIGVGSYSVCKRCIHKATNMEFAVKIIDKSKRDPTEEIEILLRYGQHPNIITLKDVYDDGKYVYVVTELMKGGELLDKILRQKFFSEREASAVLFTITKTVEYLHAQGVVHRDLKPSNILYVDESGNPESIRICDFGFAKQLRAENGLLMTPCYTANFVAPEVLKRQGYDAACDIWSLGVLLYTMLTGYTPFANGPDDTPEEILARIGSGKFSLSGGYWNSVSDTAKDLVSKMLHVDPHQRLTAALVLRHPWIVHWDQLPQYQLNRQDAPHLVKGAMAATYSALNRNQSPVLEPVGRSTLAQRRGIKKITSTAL
# Chain of Serine/threonine-protein kinase BRSK1 (Homo sapiens) (Q8TDC3 whole entry): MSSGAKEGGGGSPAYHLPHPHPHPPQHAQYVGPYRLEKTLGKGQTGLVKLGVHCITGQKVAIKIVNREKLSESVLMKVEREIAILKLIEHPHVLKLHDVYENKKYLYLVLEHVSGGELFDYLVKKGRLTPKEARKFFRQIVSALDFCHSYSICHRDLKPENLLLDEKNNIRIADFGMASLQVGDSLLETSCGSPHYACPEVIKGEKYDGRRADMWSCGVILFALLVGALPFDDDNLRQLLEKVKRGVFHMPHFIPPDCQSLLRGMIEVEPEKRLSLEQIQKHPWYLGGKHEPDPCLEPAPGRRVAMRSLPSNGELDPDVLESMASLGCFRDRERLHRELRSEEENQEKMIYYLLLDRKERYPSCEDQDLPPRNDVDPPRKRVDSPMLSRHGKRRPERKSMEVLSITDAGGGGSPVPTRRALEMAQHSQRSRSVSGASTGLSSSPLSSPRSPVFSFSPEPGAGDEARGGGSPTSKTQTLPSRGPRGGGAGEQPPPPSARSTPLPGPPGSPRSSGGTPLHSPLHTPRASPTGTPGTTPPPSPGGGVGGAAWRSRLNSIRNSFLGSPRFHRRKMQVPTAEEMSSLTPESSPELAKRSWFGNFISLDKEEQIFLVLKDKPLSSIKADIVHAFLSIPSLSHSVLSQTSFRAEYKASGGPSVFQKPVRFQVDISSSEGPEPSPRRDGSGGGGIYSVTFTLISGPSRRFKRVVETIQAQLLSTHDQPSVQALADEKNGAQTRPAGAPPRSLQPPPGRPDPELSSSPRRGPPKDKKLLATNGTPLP
# Chain of Serine/threonine-protein kinase BRSK1 (Q8TDC3 whole entry): as above
# Chain of Serine/threonine-protein kinase 33 (Homo sapiens) (Q9BYT3 whole entry, looked up): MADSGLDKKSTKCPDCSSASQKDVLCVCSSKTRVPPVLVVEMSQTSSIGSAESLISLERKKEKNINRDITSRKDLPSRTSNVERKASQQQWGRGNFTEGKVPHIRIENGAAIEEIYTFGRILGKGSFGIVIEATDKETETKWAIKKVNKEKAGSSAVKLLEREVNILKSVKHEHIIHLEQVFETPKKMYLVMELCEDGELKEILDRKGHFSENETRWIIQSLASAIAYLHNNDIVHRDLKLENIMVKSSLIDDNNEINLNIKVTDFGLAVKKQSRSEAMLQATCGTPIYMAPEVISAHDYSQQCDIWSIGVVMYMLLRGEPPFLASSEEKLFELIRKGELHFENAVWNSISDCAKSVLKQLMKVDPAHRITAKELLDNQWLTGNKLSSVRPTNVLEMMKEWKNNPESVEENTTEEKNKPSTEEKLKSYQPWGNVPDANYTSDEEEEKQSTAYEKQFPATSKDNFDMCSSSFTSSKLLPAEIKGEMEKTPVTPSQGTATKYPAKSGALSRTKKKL
compound,measurement,setting,value
N#Cc1cnc(Nc2cc(NC[C@H]3CNCCO3)c(C(F)(F)F)cn2)cn1 [SRA-737],Activity,[1],78%
same,Activity,[2],41%
same,inhibition,[3],87%
same,Activity,[4],80%
same,Activity,[5],Non-Toxic
same,Activity,[6],37%
same,Activity,[7],Toxic
same,Activity,Mus musculus [8],Active
same,Activity,[9],65%
same,AUC(0-t),[10],222 µM·h
same,inhibition,Mus musculus [11],Active
same,Activity,[12],39%
same,Activity,[13],77%
same,inhibition,[14],88%
same,Activity,[15],110%
same,Activity,[16],Toxic
same,Activity,[17],75%
same,Activity,Mus musculus [18],Active
same,Activity,[19],108%
same,Activity,[20],38%
same,Activity,[21],24%
same,Activity,HT-29,Active
same,IC50,[22],1660 nM
same,IC50,[23],362 nM
same,Activity,[24],73%
same,Activity,[25],37%
same,Activity,[26],75%
same,IC50,[27],361 nM
same,Activity,[28],Toxic
